From ChEMBL document CHEMBL4725336, “Anti-cancer potential of (1,2-dihydronaphtho[2,1-b]furan-2-yl)methanone derivatives” (Bioorg Med Chem Lett, 2020)

What was measured:
[1] = tested on: MDA-MB-468; assay: Antiproliferative activity against human MDA-MB-468 cells assessed as inhibition of cell proliferation by MTT assay; assay type: functional; details: read-out: LD50 (the source's name)
Outline: (§1)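 MTT proliferation assay; cells exposed to compounds across 0-50 μM; LD50 derived from dose-dependent survival. Triple-negative MDA-MB-468, MDA-MB-231 and 4T1, ER+/PR+ MCF-7, and non-cancerous lung fibroblast WI-38 tested.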

[2] = Cytotoxicity against human WI-38 cells assessed as inhibition of cell proliferation by MTT assay; assay type: cell-based; details: read-out: LD50 (the source's name); outline: as §1
[3] = Selectivity index, ratio of LD50 for human WI-38 cells to LD50 for human MDA-MB-468 cells assessed as inhibition of cell proliferation by MTT assay; assay type: toxicity; details: WI-38 cells and MDA-MB-468 cells, read-out: Selectivity Index
Outline: (§2)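 MTT proliferation assay on cells treated with 0–50 μM. LD50 was derived for each cell line, and the selectivity index was calculated as WI-38 LD50 divided by cancer-cell LD50.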

[4] = tested on: MCF7; assay: Antiproliferative activity against human MCF7 cells assessed as inhibition of cell proliferation by MTT assay; assay type: functional; details: read-out: LD50 (the source's name); outline: as §1
[5] = Selectivity index, ratio of LD50 for human WI-38 cells to LD50 for human MCF7 cells assessed as inhibition of cell proliferation by MTT assay; assay type: toxicity; details: WI-38 cells and MCF7 cells, read-out: Selectivity Index; outline: as §2
[6] = Selectivity index, ratio of LD50 for human WI-38 cells to LD50 for mouse 4T1 cells assessed as inhibition of cell proliferation by MTT assay
Outline: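 Selectivity index computed as MTT-derived LD50 in non-cancerous WI-38 lung fibroblasts divided by LD50 in the cancer line (cells exposed to 0-50 μM).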

[7] = Selectivity index, ratio of LD50 for human WI-38 cells to LD50 for human MDA-MB-231 cells assessed as inhibition of cell proliferation by MTT assay; assay type: toxicity; details: WI-38 cells and MDA-MB-231 cells, read-out: Selectivity Index
[8] = tested on: 4T1; assay: Antiproliferative activity against mouse 4T1 cells assessed as inhibition of cell proliferation by MTT assay; assay type: functional; details: read-out: LD50 (the source's name); outline: as §1
[9] = tested on: MDA-MB-231; assay: Antiproliferative activity against human MDA-MB-231 cells assessed as inhibition of cell proliferation by MTT assay; assay type: functional; details: read-out: LD50 (the source's name); outline: as §1

SMILES | CC50 [1] [µM] | CC50 [2] [µM] | selectivity ratio [3] | CC50 [4] [µM] | selectivity ratio [5] | Selectivity Index [6] | selectivity ratio [7] | CC50 [8] [µM] | CC50 [9] [µM]
O=C(c1ccco1)[C@@H]1Cc2c(ccc3ccccc23)O1 | 34 | 51 | 1.5 | 37 | 1.38 |  |  |  | 
CC(=O)[C@@H]1Cc2c(ccc3ccccc23)O1 | 22 | 47 | 2.13 | 26 | 1.8 |  |  |  | 
O=C(c1ccc(F)cc1)[C@@H]1Cc2c(ccc3ccccc23)O1 | 27 | 54 | 2 | 29 | 1.86 |  |  |  | 
O=C(c1ccccc1)[C@H]1Oc2ccc3ccccc3c2[C@@H]1c1ccccc1 | 72 | 89 | 1.24 | 68 | 1.3 |  |  |  | 
O=C(c1ccccc1)[C@H]1Oc2ccc3ccccc3c2[C@@H]1c1ccc(Cl)cc1 | 87 | 96 | 1.1 | 91 | 1.05 |  |  |  | 
COc1cc([C@@H]2c3cc4c(cc3[C@@H](O[C@@H]3O[C@@H]5CO[C@@H](C)O[C@H]5[C@H](O)[C@H]3O)[C@H]3COC(=O)[C@H]23)OCO4)cc(OC)c1O [ETOPOSIDE] | 27.9 | 29.6 | 1.06 | 45.3 | 0.65 |  |  |  | 
Cc1ccc([C@H]2c3c(ccc4ccccc34)O[C@@H]2C(=O)c2ccccc2)cc1 | 63 | 72 | 1.14 | 71 | 1.01 |  |  |  | 
CCC[C@H]1c2c(ccc3ccccc23)O[C@@H]1C(=O)c1ccccc1 | 69 | 79 | 1.14 | 74 | 1.07 |  |  |  | 
O=C(c1ccccc1)[C@H]1Oc2ccc3ccccc3c2[C@@H]1C1CCCCC1 | 46 | 74 | 1.6 | 42 | 1.76 |  |  |  | 
O=C(c1ccccc1)[C@H]1Oc2ccc3cc(Br)ccc3c2[C@@H]1c1ccccc1 | 18 | 52 | 2.89 | 19 | 2.74 | 2.16 | 2.36 | 24 | 22
COc1ccc([C@H]2c3c(ccc4ccccc34)O[C@@H]2C(=O)c2ccccc2)cc1 | 118 | 83 | 0.7 | 84 | 0.98 |  |  |  | 
O=C(c1ccccc1)[C@H]1Oc2ccc3ccccc3c2[C@@H]1c1ccc(Br)cc1 | 63 | 77 | 1.22 | 56 | 1.37 |  |  |  | 
O=C(c1ccccc1)[C@@H]1Cc2c(ccc3cc(Br)ccc23)O1 | 32 | 73 | 2.28 | 54 | 1.35 |  |  |  | 
O=C(c1ccc(Br)cc1)[C@@H]1Cc2c(ccc3ccccc23)O1 | 18 | 56 | 3.11 | 21 | 2.66 | 2.24 | 2.43 | 25 | 23
O=C(c1ccccc1)[C@H]1Oc2ccc3ccccc3c2[C@@H]1c1ccc(O)cc1 | 81 | 115 | 1.42 | 77 | 1.49 |  |  |  | 
N#Cc1ccc(C(=O)[C@H]2Oc3ccc4ccccc4c3[C@@H]2c2ccc3ccccc3c2)cc1 | 54 | 88 | 1.63 | 57 | 1.54 |  |  |  | 
N#Cc1ccc([C@H]2c3c(ccc4ccccc34)O[C@@H]2C(=O)c2ccccc2)cc1 | 53 | 72 | 1.35 | 51 | 1.41 |  |  |  | 
O=C(c1ccco1)[C@H]1Oc2ccc3cc(Br)ccc3c2[C@@H]1c1ccccc1 | 68 | 92 | 1.35 | 72 | 1.28 |  |  |  | 
C[C@H]1c2c(ccc3ccccc23)O[C@@H]1C(=O)c1ccccc1 | 34 | 64 | 1.88 | 38 | 1.68 |  |  |  | 
COc1cc([C@H]2c3c(ccc4ccccc34)O[C@@H]2C(=O)c2ccccc2)cc(OC)c1OC | 88 | 128 | 1.45 | 86 | 1.49 |  |  |  | 
O=C(c1ccccc1)[C@H]1Oc2ccc3ccccc3c2[C@@H]1c1ccc2ccccc2c1 | 23 | 59 | 2.56 | 28 | 2.1 |  |  |  | 
